The results in this text go back to ChEMBL document CHEMBL4725355, “Design, Synthesis, and Preclinical Evaluation of 3-Methyl-6-(5-thiophenyl)-1,3-dihydro-imidazo[4,5-b]pyridin-2-ones as Selective GluN2B Negative Allosteric Modulators for the Treatment of Mood Disorders” (J Med Chem, 2020).

Data set [1] is described as follows: AUC (0 to 24 hrs) in Sprague-Dawley rat at 500 mg/kg, po administered via gavage after 24 hrs using nanosuspension formulation by LC-MS/MS analysis. In kind it is ADME, organism-based. Also on record: route oral, dose 500 mg/kg, time <=24. Conditions: in vivo. Put shortly:
(§1)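 Single oral gavage dose to male Sprague Dawley rats, 3 per dose level. Vehicles were a standard suspension in 5% HPMC (125, 250, 500 or 1000 mg/kg) or a nanosuspension (API:polymer 4:1), with stock diluted in vehicle on the day of dosing (100, 250 or 500 mg/kg). Blood was sampled at time points from 0.5 to 24 h.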

A short description of data set [2]: Tmax in Sprague-Dawley rat at 2.5 mg/kg, po by LC-MS/MS analysis. In kind it is ADME, organism-based. Conditions: in vivo.
A short description of data set [3]: Solubility of compound in phosphate buffer at pH 7 measured after 3 days. Conditions: time 3 day. Format: physicochemical. Put shortly:
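Solubility in aqueous buffer at pH 2 and pH 7, and in simulated gastric and intestinal fluids.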

The nature of data set [4]: AUC (infinity) in dog at 0.1 mg/kg, iv by LC-MS/MS analysis. Conditions: in vivo. Also on record: time infinity, route intravenous, dose 0.1 mg/kg. In kind it is ADME, organism-based, Canis lupus familiaris.
A short description of data set [5]: Tmax in Sprague-Dawley rat at 500 mg/kg, po administered via gavage after 24 hrs using HPMC formulation by LC-MS/MS analysis. Format: ADME, organism-based. Conditions: in vivo. Put shortly: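 Single oral gavage of a 5% HPMC suspension at 125, 250, 500 or 1000 mg/kg to male Sprague Dawley rats, 3 per group. Plasma was sampled at 6 time points from 0.5 to 24 h.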

Data set [6] is described as follows: Oral bioavailability in dog at 0.5 mg/kg by LC-MS/MS analysis. Conditions: in vivo. In kind it is ADME, organism-based, Canis lupus familiaris.
Data set [7] can be described thus: Half life in monkey at 0.5 mg/kg, po by LC-MS/MS analysis. In kind it is ADME, organism-based, Macaca mulatta. Conditions: rhesus monkey, in vivo.
Data set [8] can be described thus: Drug level in Sprague-Dawley rat brain cerebellum at 0.03 mg/kg, iv after 120 min by LC-MS/MS analysis. Format: ADME, organism-based. Conditions: read-out: Drug uptake. An outline of the steps: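 Rats (n=3 per group) received a single IV dose of 0.03 mg/kg in 50% (w/v) PEG/water at pH 7.4 and were sacrificed at 5, 10, 30, 60 and 120 min. Cerebellum, cortex, striatum and hippocampus were weighed, homogenized and analyzed by LC-MS/MS, with levels normalized to tissue weight.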

Data set [9] can be described thus: Half life in dog at 0.1 mg/kg, iv by LC-MS/MS analysis. In kind it is ADME, organism-based, Canis lupus familiaris. Conditions: in vivo.
A short description of data set [10]: Cmax in Sprague-Dawley rat at 1000 mg/kg, po administered via gavage after 24 hrs using HPMC formulation by LC-MS/MS analysis. Format: ADME, organism-based. Also on record: route oral, dose 1000 mg/kg, time 24 hrs. Conditions: in vivo. An outline of the steps:
as §1

The nature of data set [11]: Ratio of Cmax in Sprague-Dawley rat at 1000 mg/kg, po administered via gavage after 24 hrs using HPMC formulation by LC-MS/MS analysis to EC70 for ex vivo receptor occupancy at GluN2B in po dosed Sprague-Dawley rat assessed as 3-[3H] 1-(azetidin-1-yl)-2-[6-(4-fluoro-3-methyl-phenyl)pyrrolo[3,2-b]pyridin-1-yl]-ethanone labelling. In kind it is ADME, organism-based.
The target of a further data set is Cytochrome P450 2C19 (Homo sapiens, UniProt P33261). The data set can be described thus: Inhibition of CYP2C19 in human liver microsomes using S-mephenytoin as substrate measured after 15 mins by LC-MS/MS analysis. Format: ADME. An outline of the steps:
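Human liver microsomes incubated with isoform-specific probe substrates and the test compound at concentrations up to 20 µM. IC50 derived from inhibition of metabolite formation; mean of two independent experiments, with known specific inhibitors as positive controls.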
On the technique in general: Liver microsomes are a subcellular fraction often used to study metabolism.

Data set [12] is described as follows: Ratio of Cmax in Sprague-Dawley rat at 500 mg/kg, po administered via gavage after 24 hrs using nanosuspension formulation by LC-MS/MS analysis to EC70 for ex vivo receptor occupancy at GluN2B in po dosed Sprague-Dawley rat assessed as 3-[3H] 1-(azetidin-1-yl)-2-[6-(4-fluoro-3-methyl-phenyl)pyrrolo[3,2-b]pyridin-1-yl]-ethanone labelling. In kind it is ADME, organism-based.

The next data set has as its system Rattus norvegicus. The data set can be described thus: Ex vivo receptor occupancy at GluN2B in po dosed Sprague-Dawley rat assessed as total plasma concentration causing 70% 3-[3H] 1-(azetidin-1-yl)-2-[6-(4-fluoro-3-methyl-phenyl)pyrrolo[3,2-b]pyridin-1-yl]-ethanone labelling measured after 60 mins by autoradiography. Format: functional, organism-based. An outline of the steps:
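Oral dosing in rat at 8 dose levels, vehicle 20% HP-β-CD, 3 animals per group. Hippocampal GluN2B occupancy was measured ex vivo by autoradiography at 60 min post dose with the [3H] pyrrolopyridine tracer on brain slices. Labelling was expressed as percent of naïve control rats. EC70 was taken as the total (bound + unbound) plasma concentration giving 70% occupancy, with a 95% confidence interval.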

Data set [13] concerns the target Voltage-gated inwardly rectifying potassium channel KCNH2 (Homo sapiens, UniProt Q12809). The data set can be described thus: Inhibition of human ERG expressed in CHO cells measured after 5 mins by Qpatch method. Format: cell-based. An outline of the steps:
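CHO cells stably expressing hERG, whole-cell QPatch. Vehicle applied 5 min, then 0.3, 3.0, 10 and 30 µM in rising order, each concentration applied twice. Current measured after 5 min as the average of 3 voltage pulses; block taken relative to vehicle pretreatment, mean ± SEM.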
Background: The patch-clamp technique gives a direct electrical read-out from membranes.

A short description of data set [14]: Cmax in Sprague-Dawley rat at 100 mg/kg, po administered via gavage after 24 hrs using nanosuspension formulation by LC-MS/MS analysis. Format: ADME, organism-based. Conditions: in vivo. Further details: route oral, dose 100 mg/kg, time 24 hrs. Put shortly: as §1
Data set [15] can be described thus: Ratio of Cmax in Sprague-Dawley rat at 500 mg/kg/day, po administered as nanosuspension measured for 14 days to EC70 for ex vivo receptor occupancy at GluN2B in po dosed Sprague-Dawley rat assessed as 3-[3H] 1-(azetidin-1-yl)-2-[6-(4-fluoro-3-methyl-phenyl)pyrrolo[3,2-b]pyridin-1-yl]-ethanone labelling. In kind it is ADME, organism-based. Conditions: 336 h.
The nature of data set [16]: Oral bioavailability in monkey at 0.5 mg/kg by LC-MS/MS analysis. Format: ADME, organism-based, Macaca mulatta. Conditions: rhesus monkey, in vivo.
Data set [17] in a line: Tmax in Sprague-Dawley rat at 250 mg/kg, po administered via gavage after 24 hrs using nanosuspension formulation by LC-MS/MS analysis. Format: ADME, organism-based. Conditions: in vivo. An outline of the steps:
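Single oral gavage of a nanosuspension (API:polymer 4:1), diluted with vehicle on the dosing day, at 100, 250 or 500 mg/kg to male Sprague Dawley rats, 3 per dose. Plasma was sampled from 0.5 to 24 h.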

Another data set concerns the target Cytochrome P450 3A4 (Homo sapiens, UniProt P08684). The data set can be described thus: Time-dependent inhibition of CYP3A4 in human liver microsomes at 10 uM using midazolam as substrate by LC-MS/MS analysis. In kind it is ADME. An outline of the steps: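 CYP3A4 time-dependent inhibition in human liver microsomes. The compound (0.4 to 10 μM) was tested with and without 30 min preincubation. IC50 was taken from percent activity remaining versus vehicle, averaged over two independent experiments. A >2-fold IC50 shift after preincubation was the threshold for time-dependent inhibition.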

A short description of data set [18]: AUC (0 to 24 hrs) in Sprague-Dawley rat at 1000 mg/kg, po administered via gavage after 24 hrs using HPMC formulation by LC-MS/MS analysis. Conditions: in vivo. Format: ADME, organism-based. Also on record: route oral, dose 1000 mg/kg, time <=24.
Data set [19] in a line: AUC (0 to 24 hrs) in Sprague-Dawley rat at 100 mg/kg, po administered via gavage after 24 hrs using nanosuspension formulation by LC-MS/MS analysis. Format: ADME, organism-based. Also on record: route oral, dose 100 mg/kg, time <=24. Conditions: in vivo. Put shortly:
as §1

The nature of data set [20]: AUC (0 to 24 hrs) in Sprague-Dawley rat at 125 mg/kg, po administered via gavage after 24 hrs using HPMC formulation by LC-MS/MS analysis. Conditions: in vivo. Format: ADME, organism-based. Further details: route oral, dose 125 mg/kg, time <=24. Put shortly:
as §1

One may read the AUC(0-t) as exposure summed from dosing to a finite time, without extrapolation to infinity. Broadly, the Tmax is the time from dosing to the highest level. The term solubility denotes how much of the substance goes into solution per volume. In general, AUC(0-inf) refers to total exposure, with the tail of the curve extrapolated. One may read the bioavailability as the share of a dose that reaches the circulation, judged against a reference dose that is usually intravenous. Broadly, the half-life is how long it takes for the measured level to halve. The Cmax is the maximum level reached in the sampled fluid or tissue. Broadly, the IC50 is the concentration needed to halve the response being measured.

Some results are limits rather than exact numbers.

Sequence of Voltage-gated inwardly rectifying potassium channel KCNH2 (Q12809 whole entry): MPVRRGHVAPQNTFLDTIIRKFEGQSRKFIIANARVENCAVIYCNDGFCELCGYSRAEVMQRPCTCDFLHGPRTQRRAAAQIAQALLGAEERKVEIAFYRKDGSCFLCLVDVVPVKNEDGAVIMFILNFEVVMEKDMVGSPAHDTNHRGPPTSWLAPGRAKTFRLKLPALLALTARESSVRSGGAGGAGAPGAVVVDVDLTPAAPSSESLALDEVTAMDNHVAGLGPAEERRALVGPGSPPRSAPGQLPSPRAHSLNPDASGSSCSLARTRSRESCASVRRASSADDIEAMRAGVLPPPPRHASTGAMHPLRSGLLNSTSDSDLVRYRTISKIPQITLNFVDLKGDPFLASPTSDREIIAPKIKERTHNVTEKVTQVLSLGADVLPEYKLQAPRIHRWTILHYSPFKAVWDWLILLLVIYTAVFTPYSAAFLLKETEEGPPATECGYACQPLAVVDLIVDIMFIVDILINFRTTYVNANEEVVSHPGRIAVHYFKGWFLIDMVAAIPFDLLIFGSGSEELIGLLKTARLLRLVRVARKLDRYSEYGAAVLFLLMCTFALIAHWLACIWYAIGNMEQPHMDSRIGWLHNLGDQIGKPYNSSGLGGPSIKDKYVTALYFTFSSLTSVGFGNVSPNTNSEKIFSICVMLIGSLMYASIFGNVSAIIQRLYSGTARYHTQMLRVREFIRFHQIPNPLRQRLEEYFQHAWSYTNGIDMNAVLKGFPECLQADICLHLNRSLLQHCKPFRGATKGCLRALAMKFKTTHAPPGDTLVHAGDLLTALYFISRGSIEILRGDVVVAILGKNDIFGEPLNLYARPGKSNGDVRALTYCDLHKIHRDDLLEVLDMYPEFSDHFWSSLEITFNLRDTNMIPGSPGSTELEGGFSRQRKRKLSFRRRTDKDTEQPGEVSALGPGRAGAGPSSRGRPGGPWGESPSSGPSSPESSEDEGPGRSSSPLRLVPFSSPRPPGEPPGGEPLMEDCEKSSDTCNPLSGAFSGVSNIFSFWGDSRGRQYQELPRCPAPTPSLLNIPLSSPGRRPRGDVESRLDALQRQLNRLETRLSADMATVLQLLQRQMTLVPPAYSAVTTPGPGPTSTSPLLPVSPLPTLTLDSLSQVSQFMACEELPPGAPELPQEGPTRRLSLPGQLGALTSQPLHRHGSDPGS
Sequence of Cytochrome P450 3A4 (P08684 whole entry): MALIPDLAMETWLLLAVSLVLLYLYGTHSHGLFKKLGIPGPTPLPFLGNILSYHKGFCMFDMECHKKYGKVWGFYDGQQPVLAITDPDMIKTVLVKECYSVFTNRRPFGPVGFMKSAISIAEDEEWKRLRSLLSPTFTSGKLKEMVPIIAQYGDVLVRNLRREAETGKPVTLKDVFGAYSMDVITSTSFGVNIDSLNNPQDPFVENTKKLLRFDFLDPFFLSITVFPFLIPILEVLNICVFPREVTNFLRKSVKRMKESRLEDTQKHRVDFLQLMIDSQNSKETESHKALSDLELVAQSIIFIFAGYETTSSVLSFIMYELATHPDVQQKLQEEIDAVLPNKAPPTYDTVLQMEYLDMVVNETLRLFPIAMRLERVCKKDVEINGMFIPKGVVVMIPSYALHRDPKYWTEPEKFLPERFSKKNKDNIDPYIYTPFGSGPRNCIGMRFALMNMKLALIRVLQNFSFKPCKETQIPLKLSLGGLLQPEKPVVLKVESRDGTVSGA
Sequence of Cytochrome P450 2C19 (P33261 whole entry, canonical isoform): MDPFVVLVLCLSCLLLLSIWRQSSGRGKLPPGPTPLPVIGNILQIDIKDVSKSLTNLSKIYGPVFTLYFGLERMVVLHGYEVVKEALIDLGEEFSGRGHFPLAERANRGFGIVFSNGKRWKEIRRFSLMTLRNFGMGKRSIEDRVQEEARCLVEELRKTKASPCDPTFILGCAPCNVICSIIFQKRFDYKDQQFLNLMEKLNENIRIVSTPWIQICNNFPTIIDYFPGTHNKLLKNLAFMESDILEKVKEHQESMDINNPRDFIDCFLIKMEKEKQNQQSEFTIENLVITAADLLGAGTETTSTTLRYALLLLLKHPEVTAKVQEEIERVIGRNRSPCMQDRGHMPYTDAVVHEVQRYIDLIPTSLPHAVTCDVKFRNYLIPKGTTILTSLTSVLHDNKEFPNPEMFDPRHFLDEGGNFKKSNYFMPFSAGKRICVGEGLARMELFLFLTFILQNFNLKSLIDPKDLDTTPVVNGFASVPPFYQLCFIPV

Take `Cn1c(=O)n(CC(=O)N2CCC2)c2cc(-c3ccc(C(F)(F)F)s3)cnc21`: the AUC(0-t) in data set [1] is 156000 ng·h/mL; in data set [18], 22300 ng·h/mL; in data set [19] it was 51900 ng·h/mL; in [20], 22800 ng·h/mL. Further, the values for the time of peak concentration (Tmax) in data set [2], in [5] and in data set [17] were 1.3 h, 1 h and 2.7 h, respectively. In [3], this compound yielded a solubility at 72 h of under 4 µM. Further, in data set [4], the AUC(0-inf) is 126 ng·h/mL. Also, the bioavailability in data set [6] turned out to be 43%; in [16], 41%. For the same compound, the figures for the half-life in data set [7] and in [9] were 1 h and 0.8 h, respectively. The concentration at 2 h in data set [8] turned out to be 6.9 ng/mL. In addition, the values for the Cmax in data set [10] and in [14] were 7010 ng/mL and 9000 ng/mL, respectively. Besides, the Ratio was found to be 10 in data set [11], 26 in [12] and 31 in data set [15]. Also, the half-inhibitory concentration (IC50) was over 50 µM against Cytochrome P450 2C19 and over 30 µM in [13]. The Cp in the data set with Rattus norvegicus was 716 ng/mL. Besides, the TDI result at Cytochrome P450 3A4 is “Not Active”.
